Laboratory results published in ChEMBL document CHEMBL4004822, “Thienopyrimidinone Based Sirtuin-2 (SIRT2)-Selective Inhibitors Bind in the Ligand Induced Selectivity Pocket” (J Med Chem, 2017).

Target: T1, NAD-dependent protein deacetylase sirtuin-2 (Homo sapiens) (UniProt Q8IXJ6)
T1 sequence (whole entry): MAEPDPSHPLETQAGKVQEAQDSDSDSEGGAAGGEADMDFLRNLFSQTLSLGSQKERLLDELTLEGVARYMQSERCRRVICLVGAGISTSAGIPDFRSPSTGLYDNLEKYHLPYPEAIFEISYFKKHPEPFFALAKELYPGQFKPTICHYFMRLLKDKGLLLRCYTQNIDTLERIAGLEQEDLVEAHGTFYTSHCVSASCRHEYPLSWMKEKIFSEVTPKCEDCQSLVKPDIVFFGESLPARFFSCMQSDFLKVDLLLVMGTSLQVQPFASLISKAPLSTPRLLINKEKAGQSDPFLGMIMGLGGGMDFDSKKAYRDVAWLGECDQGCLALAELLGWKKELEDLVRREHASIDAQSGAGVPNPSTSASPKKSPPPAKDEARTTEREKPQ
Assay: Inhibition of recombinant human C-terminal His-tagged SIRT2 (50 to 389 end residues) expressed in Escherichia coli at 10 uM using p53 derived (379 to 382 residues) fluorogenic peptide substrate RHKK(Ac)-AMC preincubated for 10 mins followed by substrate addition in presence of NAD+ by fluorescence assay relative to control
How it was run: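 Two-step fluorogenic assay with p53 379–382 RHKK(Ac)-AMC. Compound (from 10 mM DMSO stock) preincubated ~10 min with human SIRT before substrate addition. Developer then releases fluorophore, read at ex 360/em 460 nm.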

inhibition [%] | Compound
50 | O=c1c2c3c(sc2ncn1Cc1cccc2ccccc12)CC(Nc1ccc(F)cc1)CC3 (stereo not given)
33 | O=c1c2c3c(sc2ncn1Cc1cccc(-c2ccccc2)c1)CC(Nc1ccc2c(c1)OCO2)CC3 (stereo not given)
43 | O=c1c2c3c(sc2ncn1Cc1ccc2ccccc2c1)CC(NCc1ccccc1Cl)CC3 (stereo not given)
45 | COc1ccccc1Cn1cnc2sc3c(c2c1=O)CCC(NCc1cncnc1)C3 (stereo not given)
64 | COc1cccc(Cn2cnc3sc4c(c3c2=O)CCC(NCc2ccccc2)C4)c1 (stereo not given)
27 | COc1cccc(Cn2cnc3sc4c(c3c2=O)CCC(NCc2cccnc2)C4)c1 (stereo not given)
71 | COc1ccc(Cn2cnc3sc4c(c3c2=O)CCC(NCc2ccccc2F)C4)c2ccccc12 (stereo not given)
52 | COc1ccc(NC2CCc3c(sc4ncn(Cc5cccc6ccccc56)c(=O)c34)C2)cc1 (stereo not given)
56 | COc1ccc(Cn2cnc3sc4c(c3c2=O)CCC(Nc2ccc(F)cc2)C4)c2ccccc12 (stereo not given)
3 | COc1cccc(Cn2cnc3sc4c(c3c2=O)CCC(NCC2CCCO2)C4)c1 (stereo not given)
59 | COc1cccc(CNC2CCc3c(sc4ncn(Cc5cccc6ccccc56)c(=O)c34)C2)c1 (stereo not given)
47 | CC(=O)NCCNC1CCc2c(sc3ncn(Cc4ccc5ccccc5c4)c(=O)c23)C1 (stereo not given)
70 | COc1ccc(Cn2cnc3sc4c(c3c2=O)CCC(NCC2CCOC2)C4)c2ccccc12 (stereo not given)
56 | COc1ccc(CNC2CCc3c(sc4ncn(Cc5ccccc5OC)c(=O)c34)C2)cn1 (stereo not given)
46 | COc1ccccc1CNC1CCc2c(sc3ncn(Cc4ccccc4)c(=O)c23)C1 (stereo not given)
35 | COc1ccccc1Cn1cnc2sc3c(c2c1=O)CCC(NCc1ccccn1)C3 (stereo not given)
60 | Cc1noc(C)c1CNC1CCc2c(sc3ncn(Cc4cccc(-c5ccccc5)c4)c(=O)c23)C1 (stereo not given)
60 | O=c1c2c3c(sc2ncn1Cc1ccc2ccccc2c1)CC(NC1CCc2ccccc21)CC3 (stereo not given)
70 | COCCNC1CCc2c(sc3ncn(Cc4ccc(OC)c5ccccc45)c(=O)c23)C1 (stereo not given)
44 | COCCNC1CCc2c(sc3ncn(Cc4c(OC)ccc5ccccc45)c(=O)c23)C1 (stereo not given)
43 | O=c1c2c3c(sc2ncn1Cc1cccc(-c2ccccc2)c1)CC(NCc1cccc(Cl)c1)CC3 (stereo not given)
27 | O=c1c2c3c(sc2ncn1Cc1ccccc1)CC(NCCc1cccnc1)CC3 (stereo not given)
41 | COCCNC1CCc2c(sc3ncn(Cc4cccc5cccnc45)c(=O)c23)C1 (stereo not given)
29 | O=c1c2c3c(sc2ncn1Cc1cccc2ccccc12)CC(Nc1ccc2c(c1)OCO2)CC3 (stereo not given)

inhibition [%] | Compound
64 | COc1ccccc1Cn1cnc2sc3c(c2c1=O)CCC(NCc1ccncc1)C3 (stereo not given)
60 | COc1ccccc1CCNC1CCc2c(sc3ncn(Cc4cccc5ccccc45)c(=O)c23)C1 (stereo not given)
33 | COc1ccc2ccccc2c1Cn1cnc2sc3c(c2c1=O)CCC(NCc1cncnc1)C3 (stereo not given)
6.5 | COc1ccc(Cn2cnc3sc4c(c3c2=O)CCC(NCc2cccc(Cl)c2)C4)c2ccccc12 (stereo not given)
69 | COc1ccccc1NC1CCc2c(sc3ncn(Cc4cccc5cccnc45)c(=O)c23)C1 (stereo not given)
28 | Cc1cccc(NC2CCc3c(sc4ncn(Cc5cccc(-c6ccccc6)c5)c(=O)c34)C2)c1 (stereo not given)
27 | COc1ccccc1Cn1cnc2sc3c(c2c1=O)CCC(NCC1CCCO1)C3 (stereo not given)
30 | COc1ccc2ccccc2c1Cn1cnc2sc(CCN(C)C)c(C)c2c1=O
56 | O=c1c2c3c(sc2ncn1Cc1ccccc1)CC(NCC1CCCCC1)CC3 (stereo not given)
66 | O=c1c2c3c(sc2ncn1Cc1cccc2ccccc12)CC(NCc1ccccc1)CC3 (stereo not given)
39 | COc1cccc(Cn2cnc3sc4c(c3c2=O)CCC(NCCc2ccncc2)C4)c1 (stereo not given)
50 | COc1ccc2ccccc2c1Cn1cnc2sc3c(c2c1=O)CCC(NCc1cccc(Cl)c1)C3 (stereo not given)
56 | O=c1c2c3c(sc2ncn1Cc1cccc(-c2ccccc2)c1)CC(NCc1ccc(Cl)cc1)CC3 (stereo not given)
67 | COc1cccc(NC2CCc3c(sc4ncn(Cc5cccc6cccnc56)c(=O)c34)C2)c1 (stereo not given)
75 | N#Cc1ccc(CNC2CCc3c(sc4ncn(Cc5cccc(-c6ccccc6)c5)c(=O)c34)C2)cc1 (stereo not given)
29 | O=c1c2c3c(sc2ncn1Cc1cccc2cccnc12)CC(NCCN1CCCC1)CC3 (stereo not given)
67 | COc1ccc(CNC2CCc3c(sc4ncn(Cc5ccccc5OC)c(=O)c34)C2)cc1 (stereo not given)
75 | O=c1c2c3c(sc2ncn1Cc1cccc2cccnc12)CC(NCc1cncnc1)CC3 (stereo not given)
78 | COc1cccc(CNC2CCc3c(sc4ncn(Cc5cccc6cccnc56)c(=O)c34)C2)c1 (stereo not given)
59 | COc1cccc(Cn2cnc3sc4c(c3c2=O)CCC(NCc2ccncc2)C4)c1 (stereo not given)
38 | COc1ccccc1Cn1cnc2sc3c(c2c1=O)CCC(NCCc1cccnc1)C3 (stereo not given)
67 | Cc1noc(C)c1CNC1CCc2c(sc3ncn(Cc4ccc5ccccc5c4)c(=O)c23)C1 (stereo not given)
18 | O=c1c2c3c(sc2ncn1Cc1ccccc1)CC(NCc1cncnc1)CC3 (stereo not given)
48 | COc1cccc(CNC2CCc3c(sc4ncn(Cc5ccccc5)c(=O)c34)C2)c1 (stereo not given)

inhibition [%] | Compound
31 | COc1ccc(NC2CCc3c(sc4ncn(Cc5cccc(-c6ccccc6)c5)c(=O)c34)C2)cc1 (stereo not given)
43 | COc1ccccc1Cn1cnc2sc3c(c2c1=O)CCC(NCc1ccco1)C3 (stereo not given)
49 | O=c1c2c3c(sc2ncn1Cc1ccc2ccccc2c1)CC(NCc1cccc(Cl)c1)CC3 (stereo not given)
65 | COc1ccc(Cn2cnc3sc4c(c3c2=O)CCC(NCc2ccccc2Cl)C4)c2ccccc12 (stereo not given)
62 | O=c1c2c3c(sc2ncn1Cc1ccc2ccccc2c1)CC(NCc1cccs1)CC3 (stereo not given)
64 | COc1cccc(Cn2cnc3sc4c(c3c2=O)CCC(NCc2ccccc2OC)C4)c1 (stereo not given)
32 | Cc1nn(C)c(C)c1CNC1CCc2c(sc3ncn(Cc4ccccc4)c(=O)c23)C1 (stereo not given)
28 | CC(=O)NCCNC1CCc2c(sc3ncn(Cc4cccc5ccccc45)c(=O)c23)C1 (stereo not given)
59 | O=c1c2c3c(sc2ncn1Cc1ccc2ccccc2c1)CC(NCCC1CCCCC1)CC3 (stereo not given)
51 | O=c1c2c3c(sc2ncn1Cc1cccc2cccnc12)CC(NC1CCOCC1)CC3 (stereo not given)
44 | COc1ccc2ccccc2c1Cn1cnc2sc3c(c2c1=O)CCC(Nc1ccc(F)cc1)C3 (stereo not given)
37 | COc1cccc(NC2CCc3c(sc4ncn(Cc5ccc6ccccc6c5)c(=O)c34)C2)c1 (stereo not given)
68 | COc1cccc(Cn2cnc3sc4c(c3c2=O)CCC(NCc2ccccc2Cl)C4)c1 (stereo not given)
26 | COc1ccccc1Cn1cnc2sc3c(c2c1=O)CCC(NCCc1ccncc1)C3 (stereo not given)
36 | COc1ccccc1NC1CCc2c(sc3ncn(Cc4ccc5ccccc5c4)c(=O)c23)C1 (stereo not given)
45 | COc1ccc(CNC2CCc3c(sc4ncn(Cc5ccccc5)c(=O)c34)C2)cc1 (stereo not given)
70 | COc1ccc2ccccc2c1Cn1cnc2sc3c(c2c1=O)CCC(NCCN1CCOCC1)C3 (stereo not given)
54 | O=c1c2c3c(sc2ncn1Cc1cccc2ccccc12)CC(NCc1cccs1)CC3 (stereo not given)
26 | O=c1c2c3c(sc2ncn1Cc1ccccc1)CC(NCc1ccccn1)CC3 (stereo not given)
31 | Cc1cccc(NC2CCc3c(sc4ncn(Cc5ccc6ccccc6c5)c(=O)c34)C2)c1 (stereo not given)
51 | O=c1c2c3c(sc2ncn1Cc1ccc2ccccc2c1)CC(NCc1ccccc1F)CC3 (stereo not given)
65 | O=c1c2c3c(sc2ncn1Cc1cccc2ccccc12)CC(NCCC1CCCCC1)CC3 (stereo not given)
